We go through three compounds from ChEMBL document CHEMBL3112563, “The benzimidazole based drugs show good activity against T. gondii but poor activity against its proposed enoyl reductase enzyme target” (Bioorg Med Chem Lett, 2014).

Values after ≈ are worked out from the molar mass of the structure shown. Active and inactive are the calls of the source. The calls are words filed in the database; no cut-off is given here. Where only a bound is given, the exact number is not on record here.

In data set [1] the target is T1, Enoyl-acyl carrier reductase (Toxoplasma gondii, UniProt Q6UCJ9).
T1 sequence (Q6UCJ9 whole entry): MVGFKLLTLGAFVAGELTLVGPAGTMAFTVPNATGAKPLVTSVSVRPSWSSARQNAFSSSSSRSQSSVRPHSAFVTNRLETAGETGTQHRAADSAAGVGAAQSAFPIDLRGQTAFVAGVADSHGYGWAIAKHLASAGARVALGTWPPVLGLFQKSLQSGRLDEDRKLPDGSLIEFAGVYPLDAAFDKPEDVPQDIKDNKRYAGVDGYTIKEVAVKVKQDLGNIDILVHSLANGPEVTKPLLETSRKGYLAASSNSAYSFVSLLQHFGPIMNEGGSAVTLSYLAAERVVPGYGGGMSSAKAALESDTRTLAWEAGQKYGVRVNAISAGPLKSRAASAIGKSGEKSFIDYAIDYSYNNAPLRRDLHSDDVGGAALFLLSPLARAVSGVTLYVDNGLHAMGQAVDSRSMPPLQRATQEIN
Put plainly: Inhibition of Toxoplasma gondii enoyl-ACP reductase-NADH complex.

The test system of the next data set is PC-3. Kind of data set: Cytotoxicity against human PC3 cells at 10 uM after 96 hrs by luciferase reporter gene assay. It counts as cell-based. The conditions noted are these: pc-3, 96 h. The essentials: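 Confluent luciferase-expressing PC3-Luc cells in phenol red-free DMEM (10% FCS, 1% L-glutamine, 1% penicillin-streptomycin) given compound at 10 nM–10 µM. D-luciferin potassium salt added at 150 µg/ml at 48 and 96 h, then bioluminescence imaged for 1 min. Cytotoxicity taken as loss of signal. Controls: 1% Triton X (positive) and vehicle.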

For another data set, the system named is HFF. Put plainly: Cytotoxicity against HFF assessed as cell viability at 10 uM after 72 hrs by WST-1 assay. It counts as cell-based. As to conditions: human. The method in brief: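 Host HFF incubated with compound at 10 µM for 72 h. Viability read by WST-1 staining. DMSO at several concentrations in the culture medium gave a standard toxicity curve.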

In data set [2] the test system is Toxoplasma gondii. Put plainly: Antiparasitic activity against tachyzoite stage of Toxoplasma gondii RH infected in HFF assessed as inhibition of parasite growth after 72 hrs by yellow fluorescence reporter gene assay. Format: functional. The method in brief:
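HFF infected with 3200 RH-YFP tachyzoites (type 1, stably transfected with yellow fluorescence gene) and treated with compound at the indicated concentrations. Relative YFP fluorescence read after 72 h at excitation/emission 510/540 nm. Controls: pyrimethamine/sulfadiazine (positive), 0.1% DMSO (negative).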
For orientation: Reporter assays use an easily measured gene product as a stand-in for the process of interest.

The subject of data set [3] is Toxoplasma gondii. Put plainly: Antiparasitic activity against tachyzoite stage of Toxoplasma gondii PRU infected in HFF assessed as inhibition of parasite growth at 10 uM after 72 hrs by yellow fluorescence reporter gene assay. It counts as functional.

On to `Cc1cc2ncn(Cc3ccc(Cl)cc3)c2cc1C`, for which the IC50 in data set [1] is over 1 µM. Moreover, the Activity entry in the data set on PC-3 and in the data set on HFF was “Non-toxic” throughout. Besides, the MIC50 in the data set with Toxoplasma gondii [2] came out at 4 µM (≈ 1.08 µg/mL).
Consider `Cc1cc2ncn(Cc3ccc(Cl)c(Cl)c3)c2cc1C`, for which, in data set [1], the IC50 is over 1 µM. The inhibition entry in the data set with Toxoplasma gondii [3] was “Active”. The Activity result with PC-3 and in the data set on HFF was “Non-toxic” throughout. For the same compound, the MIC50 in the data set on Toxoplasma gondii [2] is 2.5 µM (≈ 0.763 µg/mL).
`Cc1ccc(Cn2cnc3cc(C)c(C)cc32)cc1` registered an IC50 in data set [1] of over 1 µM. For the same compound, in the data set on Toxoplasma gondii [3], the inhibition entry is “Active”. Moreover, the Activity result in the data set with PC-3 and in the data set on HFF was “Non-toxic” each time. Moreover, the MIC50 with Toxoplasma gondii [2] was over 10 µM.

The term IC50 denotes the point on the concentration scale where inhibition reaches its midpoint. A word on the MIC50: it is the lowest concentration that inhibits either 50% of growth or 50% of the strains tested, depending on the study.
